These results are taken from ChEMBL document CHEMBL1833821, “Defining the structural parameters that confer anticonvulsant activity by the site-by-site modification of (R)-N'-benzyl 2-amino-3-methylbutanamide” (J Med Chem, 2011).

The test system of series [1] is Mus musculus. Put plainly: Anticonvulsant activity in ip dosed albino CF1 mouse assessed as protection against maximal electroshock-induced seizures in presence of 50 miliamperes of electric current. In kind it is functional. The essentials: (§1)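 Adult male albino CF-1 (Carworth Farms No. 1) mice dosed ip under NINDS ASP; MES test. Compounds with sufficient activity got a dose-response curve (4–6 doses, n = 8 per dose) at the time of peak effect (h, bracketed).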
(In general: Protection in the maximal electroshock model is a classic sign of anticonvulsant action.)

Series [2] has as its system Mus musculus. Put plainly: Anticonvulsant activity in ip dosed albino CF1 mouse assessed as time of peak effect by maximal electroshock seizures test in presence of 50 miliamperes of electric current. In kind it is functional. An outline of the steps: as §1
The nature of series [3]: Neurotoxicity in ip dosed albino CF1 mouse assessed as minimal motor coordination impairment by rotarod test. In kind it is toxicity, organism-based. The following applies: in vivo. (In general: The rotarod test checks motor coordination on a turning rod.)
The species named for series [4] is Mus musculus. Kind of series: Protective index, ratio of TD50 for albino CF1 mouse by rotarod test to ED50 for albino CF1 mouse by maximal electroshock seizures test. In kind it is functional. An outline of the steps:
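Mouse protective index calculated as rotorod TD50 divided by MES ED50, both from ip dosing of male CF-1 mice at the NINDS ASP.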

The test system of series [5] is Rattus norvegicus. Kind of series: Anticonvulsant activity in po dosed albino Sprague-Dawley rat assessed as protection against maximal electroshock-induced seizures in presence of 150 miliamperes of electric current. In kind it is functional. The essentials:
(§2)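 Adult male albino Sprague-Dawley rats dosed orally under NINDS ASP; MES test. ED50 in mg/kg, with time of testing noted in hours in brackets.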

For series [6], the system named is Rattus norvegicus. Kind of series: Anticonvulsant activity in po dosed albino Sprague-Dawley rat assessed as time of peak effect by maximal electroshock seizures test in presence of 150 miliamperes of electric current. In kind it is functional. The essentials:
as §2

A short description of series [7]: Neurotoxicity in po dosed albino Sprague-Dawley rat. In kind it is toxicity, organism-based. The following applies: in vivo. An outline of the steps: (§3)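 Adult male albino Sprague-Dawley rats given compound orally under NINDS ASP. Behavioral toxicity was scored by the positional sense test or the gait and stance test. TD50 in mg/kg, with time in hours bracketed.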

The species named for series [8] is Rattus norvegicus. Kind of series: Protective index, ratio of TD50 for albino Sprague-Dawley rat to ED50 for albino Sprague-Dawley rat by maximal electroshock seizures test. In kind it is functional. The essentials:
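Rat protective index calculated as behavioral toxicity TD50 divided by MES ED50, both after oral dosing of male Sprague-Dawley rats at the NINDS ASP.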

For series [9], the system named is Mus musculus. Kind of series: Neurotoxicity in ip dosed albino CF1 mouse assessed as time of peak effect by rotarod test. Particulars: in vivo. In kind it is toxicity, organism-based.
The subject of series [10] is Mus musculus. Kind of series: Anticonvulsant activity in ip dosed albino CF1 mouse assessed as protection against subcutaneous metrazol-induced seizures. In kind it is functional, organism-based. An outline of the steps:
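Male albino CF-1 mice dosed ip under NINDS ASP; subcutaneous pentylenetetrazol (Metrazol) seizure threshold test.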

Series [11] concerns Rattus norvegicus. Put plainly: Behavioral toxicity in po dosed albino Sprague-Dawley rat assessed as time of peak effect. The following applies: in vivo. In kind it is organism-based. The essentials:
as §3

The test system of series [12] is Mus musculus. Kind of series: Anticonvulsant activity in ip dosed NMRI mouse assessed as protection against maximal electroshock-induced seizures after 30 mins in presence of 50 miliamperes of electric current. In kind it is functional. The following applies: 0.5 h.

In general, ED50 refers to the midpoint of the dose-response relation. In general, TD50 refers to the dose at which the toxic effect under study appears in half of the subjects.

Active and inactive are the calls of the source. Some results are limits rather than exact numbers.

Turning to `CCC(C)C(=O)NCc1ccccc1` (racemic), the results for the 50% effective dose (ED50) in [1] and in [5] were 56 mg/kg and 51 mg/kg, respectively. The Time in [2] was determined as 0.25 h; in [6] it was 0.5 h; in series [9] it was 0.25 h. In addition, the TD50 was 165 mg/kg in [3] and greater than 500 mg/kg in series [7]. The PI in [4] is given as 2.9; in series [8] it was greater than 9.8. Also, the result in series [10] was inactive.
`CC(C)[C@@H](N)C(=O)NCCCc1ccccc1`: the results for the 50% effective dose (ED50) in [1] and in series [5] were 16 mg/kg and less than 30 mg/kg, respectively. The Time in series [2], in [6], in [11] and in [9] was 0.25 h each time. The TD50 is 43 mg/kg in series [3] and greater than 30 mg/kg in series [7]. The PI in series [4] came out at 2.7. The outcome in series [10] was inactive.
Consider `CC(C)[C@@H](N)CNCc1ccccc1`, for which the ED50 is 30 mg/kg in [1] and greater than 30 mg/kg in series [5]. Moreover, the Time came out at 0.5 h in series [2], 0.25 h in series [6], 0.25 h in series [11] and 0.5 h in [9]. In addition, the results for the TD50 in series [3] and in [7] were 100 mg/kg and greater than 30 mg/kg, respectively. Further, the outcome in series [10] was inactive.
On to `CN[C@@H](C(=O)NCc1ccccc1)C(C)C`, for which the ED50 in series [12] is 25 mg/kg.
Consider `CC(C)[C@@H](N)C(=O)NCCc1ccccc1F`, for which, in series [1], the ED50 was determined as 27 mg/kg. The Time in series [2] worked out at 0.25 h; in series [6], 4 h; in series [9], 0.25 h. Further, the TD50 was determined as 79 mg/kg in series [3] and 500 mg/kg in series [7]. The PI is reported as 2.9 in [4] and greater than 25 in series [8].
As for `CC(C)[C@@H](N)C(=O)Nc1ccccc1`, the median effective dose (ED50) in [1] is 30 mg/kg. In addition, the Time in [2] and in series [9] was 0.5 h throughout. Moreover, in series [3], the TD50 is greater than 30 mg/kg. Moreover, in series [10], the result was inactive.
Regarding `CC(C)[C@@H](N)C(=O)NCCc1cccc(F)c1`, the figures for the median effective dose (ED50) in [1] and in series [5] were 20 mg/kg and 38 mg/kg, respectively. The Time in series [2] was 0.25 h; in series [6], 0.5 h; in series [9] it was 0.25 h. Further, the TD50 is 67 mg/kg in series [3] and greater than 500 mg/kg in series [7]. For the same molecule, in [4], the PI is 3.4.
With `CC[C@H](C)C(=O)NCc1ccccc1`, the figures for the 50% effective dose (ED50) in series [1] and in [5] were 100 mg/kg and greater than 30 mg/kg, respectively. Besides, the Time in series [2] turned out to be 0.5 h; in [6] it was 0.25 h; in [11], 0.25 h; in series [9], 0.5 h. Besides, the values for the TD50 in [3] and in series [7] were 300 mg/kg and greater than 30 mg/kg, respectively.
As for `CCCC(=O)NCc1ccccc1`, the TD50 is 100 mg/kg in series [3] and greater than 30 mg/kg in series [7]. In addition, the Time in series [9] worked out at 0.5 h.
For the molecule `CC(C)[C@@H](N)C(=O)CCc1ccccc1.Cl`, the ED50 in [1] came out at 30 mg/kg. The TD50 in series [3] turned out to be 100 mg/kg. In [10], the result was inactive.
With `CC(C)[C@@H](N)C(=O)NCCc1ccccc1`, the ED50 in series [1] was 10 mg/kg; in series [5], less than 30 mg/kg. For the same molecule, the Time in series [2] was 0.25 h; in [6], 0.25 h; in series [11] it was 0.24 h; in series [9], 0.25 h. Moreover, the results for the TD50 in series [3] and in [7] were 50 mg/kg and greater than 30 mg/kg, respectively. For the same molecule, the PI in [4] amounted to 5. The outcome in [10] was inactive.
Take `CC(C)[C@@H](N)C(=O)OCc1ccccc1`: the ED50 in series [1] was greater than 300 mg/kg; in [5], greater than 30 mg/kg. Also, the Time was 0.5 h in [2], 0.25 h in [6], 0.25 h in series [11] and 0.5 h in series [9]. Also, the TD50 in [3] was greater than 300 mg/kg; in series [7], greater than 30 mg/kg. The result in series [10] was inactive.
`COC[C@@H](NC(C)=O)C(=O)NCc1ccccc1` [LACOSAMIDE]: the results for the Time in series [2], in [6] and in series [9] were 0.5 h, 2 h and 0.25 h, respectively. For the same molecule, the PI in series [4] is recorded as 6. Further, the TD50 in [7] was greater than 500 mg/kg.
As to `CC(C)[C@@H](N)C(=O)NCC1CCCCC1`, the 50% effective dose (ED50) in [1] was 30 mg/kg; in [5], 15 mg/kg. In addition, the Time in series [2] was 0.5 h; in series [6] it was 0.25 h; in series [11] it was 0.25 h; in [9], 0.5 h. The TD50 is 100 mg/kg in series [3] and greater than 30 mg/kg in series [7]. The outcome in series [10] was inactive.
For `CC[C@@H](O)C(=O)NCc1ccccc1`, the 50% effective dose (ED50) is 100 mg/kg in series [1] and greater than 30 mg/kg in [5]. Also, the Time in [2] turned out to be 0.5 h; in series [6] it was 0.25 h; in [11], 0.25 h; in series [9], 0.5 h. The TD50 in [3] was 100 mg/kg; in [7] it was greater than 30 mg/kg. In series [10], the result was inactive.
For `CC(C)[C@@H](N)C(=O)NCCc1ccc(F)cc1`, the ED50 in series [1] was found to be 10 mg/kg. Moreover, the TD50 in series [3] came out at 30 mg/kg.
Turning to `O=C1NC(=O)C(c2ccccc2)(c2ccccc2)N1` [PHENYTOIN], the figures for the Time in [2], in series [6] and in [9] were 2 h, 4 h and 0.25 h, respectively. In addition, in [5], the ED50 is 30 mg/kg. In addition, the TD50 in series [7] was greater than 3000 mg/kg.
On to `CC(C)[C@H](C(=O)NCc1ccccc1)N(C)C`, for which the ED50 in series [1] was 30 mg/kg. Further, the Time in [2] and in [9] was 0.5 h throughout. Moreover, the TD50 in series [3] worked out at 100 mg/kg. The outcome in series [10] was inactive.
With `CC(C)[C@@H](N)C(=O)NCc1cccc(OC(F)(F)F)c1`, the median effective dose (ED50) in series [1] amounted to 7.1 mg/kg; in [5], 10 mg/kg. The Time in series [2] was 0.25 h; in series [6] it was 1 h; in series [11], 1 h; in series [9], 0.25 h. Moreover, the TD50 in [3] was 30 mg/kg; in series [7], 43 mg/kg. In addition, the values for the PI in series [4] and in [8] were 4.2 and 4.3, respectively. Further, the result in [10] was inactive.
`CC(C)[C@@H](N)C(=O)NCc1ccccc1OC(F)(F)F`: the ED50 in series [1] is 9.2 mg/kg; in series [5], 33 mg/kg. Further, the results for the Time in series [2], in [6] and in series [9] were 0.25 h, 0.5 h and 0.25 h, respectively. Moreover, the results for the TD50 in [3] and in series [7] were 51 mg/kg and greater than 500 mg/kg, respectively. In addition, the PI in series [4] is 5.5; in series [8] it was greater than 15. Besides, in [10], the result was inactive.
For `CC(C)[C@@H](N)C(=O)NCCCCc1ccccc1`, the 50% effective dose (ED50) in series [1] is 11 mg/kg; in series [5] it was greater than 30 mg/kg. For the same molecule, the Time in series [2], in [6], in series [11] and in series [9] was 0.25 h in each case. In addition, the values for the TD50 in series [3] and in series [7] were 38 mg/kg and greater than 30 mg/kg, respectively. Also, in series [4], the PI amounted to 3.5. The result in [10] was inactive.
On to `CCC1(c2ccccc2)C(=O)NC(=O)NC1=O` [PHENOBARBITAL], for which the 50% effective dose (ED50) in [1] stood at 22 mg/kg; in [5], 9.1 mg/kg. The Time was 1 h in series [2], 5 h in [6], 0.5 h in series [11] and 0.5 h in [9]. Also, the PI in series [4] is recorded as 3; in series [8], greater than 100.
On to `CC(=O)NC(C(=O)NCc1ccccc1)c1ccccc1` (racemic), for which the median effective dose (ED50) in series [1] amounted to 20 mg/kg.
Regarding `CCCC(CCC)C(=O)[O-].[Na+]` [VALPROATE SODIUM], the ED50 in series [1] amounted to 270 mg/kg. For the same molecule, the Time in [2] was 0.5 h; in [6], 0.5 h; in series [11] it was 0.5 h; in series [9] it was 0.25 h.
On to `CC(C)[C@@H](N)C(=S)NCc1ccccc1`, for which the ED50 in series [1] was 30 mg/kg; in series [5] it was less than 30 mg/kg. Further, the Time in series [2] is 0.5 h; in [6], 0.5 h; in [11] it was 0.25 h; in series [9], 0.5 h. Moreover, the values for the TD50 in series [3] and in [7] were 30 mg/kg and greater than 30 mg/kg, respectively. Further, the outcome in series [10] was inactive.
